According to ChEMBL document CHEMBL1140920, “Design, synthesis, and biological evaluation of 6alpha- and 6beta-N-heterocyclic substituted naltrexamine derivatives as mu opioid receptor selective antagonists” (J Med Chem, 2009):

Columns and labels:
[1] = Selectivity ratio of Ki for monocloned delta opioid receptor to Ki for monocloned mu opioid receptor
In short: (§1)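 CHO cell membranes expressing cloned receptor incubated with radioligand plus varying test drug concentrations, 30 °C, 1 h. IC50 from linear regression of Hill plots, converted to Ki by Cheng-Prusoff; selectivity as Ki ratios.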

[2] = Selectivity ratio of Ki for monocloned kappa opioid receptor to Ki for monocloned mu opioid receptor; in short: as §1
[3] = target: Kappa-type opioid receptor (Homo sapiens, UniProt P41145); test: Displacement of [3H]norBNI from monocloned kappa opioid receptor expressed in CHO cells; format: cell-based; in short: as §1
Mu-type opioid receptor [4] = target: T1, Mu-type opioid receptor (Homo sapiens, UniProt P35372); test: Displacement of [3H]naloxone from monocloned mu opioid receptor expressed in CHO cells; format: cell-based; in short: as §1
[5] = target: Delta-type opioid receptor (Homo sapiens, UniProt P41143); test: Displacement of [3H]NTI from monocloned delta opioid receptor expressed in CHO cells; format: cell-based; in short: as §1
Mu-type opioid receptor [6] = target: T1, Mu-type opioid receptor; test: Activity at monocloned mu opioid receptor expressed in CHO cells by [35S]GTPgammaS binding assay; format: functional, cell-based
In short: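 Membranes from CHO cells stably expressing cloned MOR, the same membranes as used for binding. [35S]GTPγS binding as the functional read-out. Potency also reported. n = 3.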

Mu-type opioid receptor [7] = target: T1, Mu-type opioid receptor; test: Activity at monocloned mu opioid receptor expressed in CHO cells by [35S]GTPgammaS binding assay relative to DAMGO; format: functional, cell-based
Mus musculus [8] = test: Inhibition of morphine-induced antinociception in sc dosed Swiss Webster mouse assessed as dose producing 50% antagonism of morphine response preincubated for 5 mins before the addition of morphine assessed after 20 mins by warm water tail immersion test; format: functional
[9] = Binding affinity to mu opioid Y210A mutant receptor expressed in CHO cells; format: cell-based
Mu-type opioid receptor [10] = target: T1, Mu-type opioid receptor; test: biochemical
[11] = Binding affinity to mu opioid W318A mutant receptor expressed in CHO cells; format: cell-based
Mus musculus [12] = test: Induction of antinociception in sc dosed Swiss Webster mouse after 20 mins by warm water tail immersion test; format: functional

T1 sequence (P35372 whole entry): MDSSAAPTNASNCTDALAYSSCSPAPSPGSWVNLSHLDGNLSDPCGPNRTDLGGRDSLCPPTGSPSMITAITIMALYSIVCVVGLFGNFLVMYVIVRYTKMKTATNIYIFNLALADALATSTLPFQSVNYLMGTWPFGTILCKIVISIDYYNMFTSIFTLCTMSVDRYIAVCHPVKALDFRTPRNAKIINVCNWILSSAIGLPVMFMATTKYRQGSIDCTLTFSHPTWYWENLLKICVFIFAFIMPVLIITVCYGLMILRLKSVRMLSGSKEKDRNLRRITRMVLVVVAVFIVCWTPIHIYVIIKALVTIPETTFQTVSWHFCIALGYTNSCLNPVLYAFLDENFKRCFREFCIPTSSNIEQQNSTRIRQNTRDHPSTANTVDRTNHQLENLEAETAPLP
Sequence of Kappa-type opioid receptor (P41145 whole entry): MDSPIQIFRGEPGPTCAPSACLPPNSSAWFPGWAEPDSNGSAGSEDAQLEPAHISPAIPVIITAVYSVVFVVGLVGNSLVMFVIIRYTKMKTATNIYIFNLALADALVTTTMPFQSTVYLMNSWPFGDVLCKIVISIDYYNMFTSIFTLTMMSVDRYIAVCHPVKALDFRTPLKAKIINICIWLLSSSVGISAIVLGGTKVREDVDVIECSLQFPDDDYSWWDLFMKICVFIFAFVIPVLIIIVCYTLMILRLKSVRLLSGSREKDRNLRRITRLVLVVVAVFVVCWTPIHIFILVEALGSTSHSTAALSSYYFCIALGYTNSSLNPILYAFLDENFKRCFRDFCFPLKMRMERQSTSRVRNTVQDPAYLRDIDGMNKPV
Sequence of Delta-type opioid receptor (P41143 whole entry): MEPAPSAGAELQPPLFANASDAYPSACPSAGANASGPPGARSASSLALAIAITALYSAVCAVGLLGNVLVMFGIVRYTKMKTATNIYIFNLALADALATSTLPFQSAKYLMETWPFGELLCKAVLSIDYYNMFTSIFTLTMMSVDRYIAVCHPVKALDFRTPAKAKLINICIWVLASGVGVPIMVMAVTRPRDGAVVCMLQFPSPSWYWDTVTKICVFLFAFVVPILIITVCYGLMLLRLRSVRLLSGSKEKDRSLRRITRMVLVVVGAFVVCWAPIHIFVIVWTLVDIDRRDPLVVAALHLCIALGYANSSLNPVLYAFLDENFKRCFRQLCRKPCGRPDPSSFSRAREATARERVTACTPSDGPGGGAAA

Compound	Ratio Ki [1]	Ratio Ki [2]	Ki [3]	Ki (Mu-type opioid receptor [4])	Ki [5]	Emax (Mu-type opioid receptor [6])	EC50 (Mu-type opioid receptor [6]; cho)	Activity (Mu-type opioid receptor [7])	Activity (Mus musculus [8])	EC50 (Mu-type opioid receptor [6]; read-out: EC50)	IC50 [9]	IC50 (Mu-type opioid receptor [10])	IC50 [11]	ED50 (Mus musculus [12])
COc1cccc2c1[C@]13CCN(CC4CC4)[C@H](C2)[C@]1(OC)CCC(=O)C3	40	45	–	–	–	–	–	–	–	–	–	–	–	–
O=C(N[C@H]1CC[C@@]2(O)[C@H]3Cc4ccc(O)c5c4[C@@]2(CCN3CC2CC2)[C@H]1O5)c1ccc2ccccc2c1	62	73	609 nM	8.36 nM	518 nM	–	–	–	–	–	–	–	–	–
O=C(N[C@H]1CC[C@@]2(O)[C@H]3Cc4ccc(O)c5c4[C@@]2(CCN3CC2CC2)[C@H]1O5)c1ccccc1	–	–	41.7 nM	1.41 nM	–	–	–	–	–	–	–	–	–	–
O=C(N[C@@H]1CC[C@@]2(O)[C@H]3Cc4ccc(O)c5c4[C@@]2(CCN3CC2CC2)[C@H]1O5)c1cnc2ccccc2c1	157	8	0.57 nM	0.07 nM	11.6 nM	196%	0.29	53.4%	42.55 mg/kg	–	–	–	–	–
O=C(N[C@H]1CC[C@@]2(O)[C@H]3Cc4ccc(O)c5c4[C@@]2(CCN3CC2CC2)[C@H]1O5)c1cc2ccccc2cn1	241	48	26.5 nM	0.55 nM	132 nM	58%	–	15.8%	–	4.36 nM	3.31 nM	5.42 nM	> 1000 nM	–
O=C(N[C@@H]1CC[C@@]2(O)[C@H]3Cc4ccc(O)c5c4[C@@]2(CCN3CC2CC2)[C@H]1O5)c1ccc2ccccc2n1	36	47	5.04 nM	0.11 nM	3.86 nM	150%	–	40.9%	–	0.69 nM	–	–	–	0.04 mg/kg
O=C(N[C@H]1CC[C@@]2(O)[C@H]3Cc4ccc(O)c5c4[C@@]2(CCN3CC2CC2)[C@H]1O5)c1ccccn1	24	84	223 nM	2.65 nM	64.5 nM	134%	–	37.8%	0.89 mg/kg	23.9 nM	–	–	–	–
O=C(N[C@H]1CC[C@@]2(O)[C@H]3Cc4ccc(O)c5c4[C@@]2(CCN3CC2CC2)[C@H]1O5)c1cccnc1	265	501	77.2 nM	0.15 nM	40.8 nM	164%	–	44.8%	36.77 mg/kg	1.01 nM	–	–	–	–
O=C(N[C@@H]1CC[C@@]2(O)[C@H]3Cc4ccc(O)c5c4[C@@]2(CCN3CC2CC2)[C@H]1O5)c1ccncc1	–	–	–	–	–	83.3%	–	22.7%	–	–	–	–	> 1000 nM	–
O=C(N[C@@H]1CC[C@@]2(O)[C@H]3Cc4ccc(O)c5c4[C@@]2(CCN3CC2CC2)[C@H]1O5)c1cccnc1	1410	40	5.42 nM	0.14 nM	192 nM	107%	–	29.1%	1.38 mg/kg	0.33 nM	–	–	–	–
O=C(N[C@H]1CC[C@@]2(O)[C@H]3Cc4ccc(O)c5c4[C@@]2(CCN3CC2CC2)[C@H]1O5)c1ccncc1	–	–	19.6 nM	–	–	137%	–	37.3%	–	–	–	–	–	–
O=C(N[C@@H]1CC[C@@]2(O)[C@H]3Cc4ccc(O)c5c4[C@@]2(CCN3CC2CC2)[C@H]1O5)c1ccccc1	–	–	7.79 nM	0.92 nM	–	–	–	–	–	–	–	–	–	–
O=C(N[C@@H]1CC[C@@]2(O)[C@H]3Cc4ccc(O)c5c4[C@@]2(CCN3CC2CC2)[C@H]1O5)c1ccccn1	37	47	278 nM	5.85 nM	215 nM	151%	–	41.1%	0.33 mg/kg	26.3 nM	–	–	–	–
O=C(N[C@@H]1CC[C@@]2(O)[C@H]3Cc4ccc(O)c5c4[C@@]2(CCN3CC2CC2)[C@H]1O5)c1cc2ccccc2cn1	156	16	1.58 nM	0.1 nM	15.4 nM	121%	–	33%	–	0.27 nM	–	–	–	1.19 mg/kg
O=C(N[C@@H]1CC[C@@]2(O)[C@H]3Cc4ccc(O)c5c4[C@@]2(CCN3CC2CC2)[C@H]1O5)c1ccc2ccccc2c1	0.5	1	65.3 nM	55.6 nM	29.3 nM	–	–	–	–	–	–	–	–	–
O=C(N[C@H]1CC[C@@]2(O)[C@H]3Cc4ccc(O)c5c4[C@@]2(CCN3CC2CC2)[C@H]1O5)c1cnc2ccccc2c1	277	16	1.81 nM	0.12 nM	32.2 nM	164%	–	44.8%	4.45 mg/kg	2.29 nM	–	–	–	–
O=C(N[C@H]1CC[C@@]2(O)[C@H]3Cc4ccc(O)c5c4[C@@]2(CCN3CC2CC2)[C@H]1O5)c1ccc2ccccc2n1	693	46	9.84 nM	0.21 nM	148 nM	240%	–	65.4%	–	0.09 nM	–	–	–	4.57 mg/kg
